Laboratory results as given in ChEMBL document CHEMBL1681706, “Design and synthesis of novel CCR2 antagonists: investigation of non-aryl/heteroaryl binding motifs” (Bioorg Med Chem Lett, 2011).

Tests used:
[1] = molecular target: T1, C-C chemokine receptor type 2 (Homo sapiens, UniProt P41597); assay: Displacement of [125I]MCP1 from human CCR2 preincubated 30 mins by human whole cell binding assay
Procedure, shortened: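 Whole cell binding to human CCR2, with a 30 min preincubation with compound.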
Target sequence in this assay (P41597 whole entry): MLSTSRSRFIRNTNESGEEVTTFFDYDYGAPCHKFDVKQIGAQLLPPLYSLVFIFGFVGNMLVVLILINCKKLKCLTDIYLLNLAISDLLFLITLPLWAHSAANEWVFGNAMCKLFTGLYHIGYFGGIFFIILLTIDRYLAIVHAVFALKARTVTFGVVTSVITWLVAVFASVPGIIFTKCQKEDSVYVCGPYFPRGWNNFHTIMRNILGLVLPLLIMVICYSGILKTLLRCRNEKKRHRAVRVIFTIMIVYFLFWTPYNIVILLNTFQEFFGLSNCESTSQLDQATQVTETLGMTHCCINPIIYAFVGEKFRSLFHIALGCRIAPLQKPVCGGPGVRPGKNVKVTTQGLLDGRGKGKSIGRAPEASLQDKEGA

[2] = Half life in human liver microsomes at 1 uM; type: ADME, Microsome
Procedure, shortened: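 Human liver microsome stability test, read out as half-life (t1/2, min) after a single low dose of compound.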

[3] = molecular target: hERG (KCNH2) (Homo sapiens, UniProt Q12809); assay: Displacement of dofetilide from human ERG at 10 uM; details: probe dofetilide
Chain of hERG (KCNH2) (Q12809 whole entry): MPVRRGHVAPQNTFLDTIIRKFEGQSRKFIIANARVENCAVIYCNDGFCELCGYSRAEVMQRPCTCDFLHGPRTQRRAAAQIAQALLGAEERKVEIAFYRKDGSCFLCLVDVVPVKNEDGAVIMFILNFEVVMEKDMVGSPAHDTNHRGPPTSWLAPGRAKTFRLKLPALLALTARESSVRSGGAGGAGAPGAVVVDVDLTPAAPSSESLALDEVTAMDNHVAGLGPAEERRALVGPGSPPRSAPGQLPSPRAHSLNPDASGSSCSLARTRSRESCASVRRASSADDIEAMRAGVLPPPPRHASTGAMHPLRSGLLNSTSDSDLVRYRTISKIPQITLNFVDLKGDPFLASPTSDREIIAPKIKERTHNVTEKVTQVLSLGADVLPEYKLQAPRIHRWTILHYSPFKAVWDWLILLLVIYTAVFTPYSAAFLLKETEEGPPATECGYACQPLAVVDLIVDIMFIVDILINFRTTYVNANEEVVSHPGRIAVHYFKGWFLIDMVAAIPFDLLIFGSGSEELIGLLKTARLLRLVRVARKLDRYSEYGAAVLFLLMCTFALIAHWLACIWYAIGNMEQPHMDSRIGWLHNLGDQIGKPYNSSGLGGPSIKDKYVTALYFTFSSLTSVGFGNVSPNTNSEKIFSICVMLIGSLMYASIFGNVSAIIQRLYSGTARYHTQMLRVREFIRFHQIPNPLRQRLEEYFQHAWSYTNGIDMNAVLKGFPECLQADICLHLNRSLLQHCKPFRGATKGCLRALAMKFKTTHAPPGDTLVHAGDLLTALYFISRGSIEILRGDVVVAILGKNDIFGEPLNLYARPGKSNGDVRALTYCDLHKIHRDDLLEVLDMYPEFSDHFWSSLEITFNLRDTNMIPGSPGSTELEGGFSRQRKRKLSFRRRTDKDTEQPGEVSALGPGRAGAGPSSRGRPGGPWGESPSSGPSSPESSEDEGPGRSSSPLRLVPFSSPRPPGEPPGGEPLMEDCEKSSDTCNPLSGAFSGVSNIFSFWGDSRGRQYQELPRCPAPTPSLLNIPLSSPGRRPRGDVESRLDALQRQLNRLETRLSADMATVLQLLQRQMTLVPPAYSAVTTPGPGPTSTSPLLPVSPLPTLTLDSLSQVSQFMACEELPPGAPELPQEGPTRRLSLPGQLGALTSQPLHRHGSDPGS
Procedure, shortened: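 hERG dofetilide assay, read out as percent inhibition at a single concentration of test compound.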

[4] = molecular target: T1, C-C chemokine receptor type 2; assay: Displacement of [125I]MCP1 from human CCR2 preincubated 1 hrs by human whole cell binding assay
Procedure, shortened: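 Human CCR2 whole cell binding, with compound preincubated for 1 h before the binding read-out.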
Target sequence in this assay (P41597 whole entry): as the sequence (P41597 whole entry) above

[5] = molecular target: T1, C-C chemokine receptor type 2; assay: Displacement of [125I]MCP1 from human CCR2 at 0.30 uM preincubated 1 hr by human whole cell binding assay
Target sequence in this assay (P41597 whole entry, looked up): as the sequence (P41597 whole entry) above

[6] = Apparent permeability from apical to basolateral side of MDCK cells; type: ADME, cell-based, Canis lupus familiaris; details: dog
[7] = Apparent permeability from basolateral to apical side of MDCK cells; type: ADME, cell-based, Canis lupus familiaris; details: dog
[8] = Efflux ratio of permeability from basolateral to apical over apical to basolateral side of MDCK cells; type: ADME, cell-based, Canis lupus familiaris; details: dog
[9] = molecular target: T1, C-C chemokine receptor type 2; assay: Displacement of [125I]MCP1 from human CCR2 at 0.30 uM preincubated 30 mins by human whole cell binding assay
Target sequence in this assay (P41597 whole entry, looked up): as the sequence (P41597 whole entry) above

[10] = molecular target: T1, C-C chemokine receptor type 2; assay: Displacement of [125I]MCP1 from human CCR2 at 0.30 uM by human whole cell binding assay
Target sequence in this assay (P41597 whole entry, looked up): as the sequence (P41597 whole entry) above

IC50 [1] [nM]	half-life at 1 µM [2] [h]	IC50 [4] [nM]	Compound	inhibition at 10 µM [3] [%]	other results
14.7	0.8	–	CC(C)[C@]1(C(=O)N2C[C@@H]3C[C@H]2CN3C(=O)CC2CCCC2)CC[C@@H](NC2CCOCC2F)C1 (stereo partly specified)	3	–
39.5	1.27	–	CC(C)[C@]1(C(=O)N2C[C@@H]3C[C@H]2CN3C(=O)CC(C)(C)C)CC[C@@H](NC2CCOCC2F)C1 (stereo partly specified)	0	–
–	> 2	2.9	CO[C@@H]1COCC[C@@H]1N[C@@H]1CC[C@@](C(=O)N2C[C@@H]3C[C@H]2CN3C(=O)OC(C)(C)C)(C(C)C)C1	0	–
13.9	> 2	–	CC(C)[C@]1(C(=O)N2C[C@@H]3C[C@H]2CN3C(=O)C2CCCC2)CC[C@@H](NC2CCOCC2F)C1 (stereo partly specified)	3	–
75.9	–	–	CC(C)[C@]1(C(=O)N2C[C@@H]3C[C@H]2CN3C(=O)N2CCCCC2)CC[C@@H](NC2CCOCC2F)C1 (stereo partly specified)	0	–
4.3	0.467	–	CC(C)COC(=O)N1C[C@@H]2C[C@H]1CN2C(=O)[C@@]1(C(C)C)CC[C@@H](NC2CCOCC2F)C1 (stereo partly specified)	0	–
11.1	> 2	8.5	CO[C@@H]1COCC[C@@H]1N[C@@H]1CC[C@@](C(=O)N2C[C@@H]3C[C@H]2CN3C(=O)C2CCCC2)(C(C)C)C1	6.7	–
–	0.62	4.2	CC(C)[C@]1(C(=O)N2C[C@@H]3C[C@H]2CN3C(=O)OC(C)(C)C)CC[C@@H](NC2CCOCC2F)C1 (stereo partly specified)	6	–
–	> 2	–	CO[C@@H]1COCC[C@@H]1N[C@@H]1CC[C@@](C(=O)N2C[C@@H]3C[C@H]2CN3C(=O)C(C)(C)C)(C(C)C)C1	6	Activity [5]: 40%
24.2	> 2	17	CO[C@@H]1COCC[C@@H]1N[C@@H]1CC[C@@](C(=O)N2C[C@@H]3C[C@H]2CN3C(=O)CC(C)(C)C)(C(C)C)C1	0	–
12	1.57	6.5	CO[C@@H]1COCC[C@@H]1N[C@@H]1CC[C@@](C(=O)N2C[C@@H]3C[C@H]2CN3C(=O)c2ccccc2)(C(C)C)C1	7.8	–
12.8	> 2	–	CC(CC(=O)N1C[C@@H]2C[C@H]1CN2C(=O)[C@@]1(C(C)C)CC[C@@H](NC2CCOCC2F)C1)C(F)(F)F (stereo partly specified)	0	Papp A→B [6]: 11.8 ×10⁻⁶ cm/s; Papp B→A [7]: 10.2 ×10⁻⁶ cm/s; efflux ratio [8]: 0.8
–	> 2	–	CC(C)[C@]1(C(=O)N2C[C@@H]3C[C@H]2CN3C(=O)C(C)(C)C)CC[C@@H](NC2CCOCC2)C1	2	Activity [9]: 23%
38.4	0.35	–	CC(C)[C@]1(C(=O)N2C[C@@H]3C[C@H]2CN3C(=O)C2CCC2)CC[C@@H](NC2CCOCC2F)C1 (stereo partly specified)	17	–
14.6	> 2	–	CC(C)[C@]1(C(=O)N2C[C@@H]3C[C@H]2CN3C(=O)CCC(F)(F)F)CC[C@@H](NC2CCOCC2)C1	1	–
–	> 2	36.9	CC(C)[C@]1(C(=O)N2C[C@@H]3C[C@H]2CN3C(=O)CC(C)(C)C)CC[C@@H](NC2CCOCC2)C1	5.7	–
–	> 2	32	CC(C)[C@]1(C(=O)N2C[C@@H]3C[C@H]2CN3C(=O)C2CCC2)CC[C@@H](NC2CCOCC2)C1	6	–
3.5	1.3	–	CC(OC(=O)N1C[C@@H]2C[C@H]1CN2C(=O)[C@@]1(C(C)C)CC[C@@H](NC2CCOCC2)C1)C(F)(F)F (stereo partly specified)	2	–

IC50 [1] [nM]	half-life at 1 µM [2] [h]	IC50 [4] [nM]	Compound	inhibition at 10 µM [3] [%]	other results
11.6	1.55	–	CC(C)[C@]1(C(=O)N2C[C@@H]3C[C@H]2CN3C(=O)C2CCCCC2)CC[C@@H](NC2CCOCC2)C1	4	–
–	> 2	–	CC(C)[C@]1(C(=O)N2C[C@@H]3C[C@H]2CN3C(=O)C2CCOCC2)CC[C@@H](NC2CCOCC2)C1	0	Activity [9]: 46%
28	1.77	–	CC(C)[C@]1(C(=O)N2C[C@@H]3C[C@H]2CN3C(=O)NC(C)(C)C)CC[C@@H](NC2CCOCC2F)C1 (stereo partly specified)	0	–
–	> 2	12.2	CC(C)[C@]1(C(=O)N2C[C@@H]3C[C@H]2CN3C(=O)C2CCCC2)CC[C@@H](NC2CCOCC2)C1	2	–
–	> 2	5	CC(C)[C@]1(C(=O)N2C[C@@H]3C[C@H]2CN3C(=O)OC(C)(C)C)CC[C@@H](NC2CCOCC2)C1	4.8	–
15.2	0.917	–	CC(C)[C@]1(C(=O)N2C[C@@H]3C[C@H]2CN3C(=O)C2CCCCC2)CC[C@@H](NC2CCOCC2F)C1 (stereo partly specified)	0	–
17.3	> 2	–	CC(C)[C@]1(C(=O)N2C[C@@H]3C[C@H]2CN3C(=O)CCC(F)(F)F)CC[C@@H](NC2CCOCC2F)C1 (stereo partly specified)	5	Papp A→B [6]: 8.35 ×10⁻⁶ cm/s; Papp B→A [7]: 5.3 ×10⁻⁶ cm/s; efflux ratio [8]: 0.6
–	> 2	11.7	CO[C@@H]1COCC[C@@H]1N[C@@H]1CC[C@@](C(=O)N2C[C@@H]3C[C@H]2CN3C(=O)C2CCC2)(C(C)C)C1	4	–
–	–	251	CO[C@@H]1COCC[C@@H]1N[C@@H]1CC[C@@](C(=O)N2CCN(C(=O)OC(C)(C)C)CC2)(C(C)C)C1	–	–
–	> 2	–	CC(C)C(=O)N1C[C@@H]2C[C@H]1CN2C(=O)[C@@]1(C(C)C)CC[C@@H](NC2CCOCC2)C1	3.7	Activity [9]: 40%
–	> 2	–	CCC(=O)N1C[C@@H]2C[C@H]1CN2C(=O)[C@@]1(C(C)C)CC[C@@H](NC2CCOCC2)C1	6	Activity [9]: 28%
17.5	–	–	CC(C)[C@]1(C(=O)N2C[C@@H]3C[C@H]2CN3C(=O)c2ccccc2)CC[C@@H](NC2CCOCC2F)C1 (stereo partly specified)	0	–
3.2	0.433	–	CC(OC(=O)N1C[C@@H]2C[C@H]1CN2C(=O)[C@@]1(C(C)C)CC[C@@H](NC2CCOCC2F)C1)C(F)(F)F (stereo partly specified)	3	–
–	> 2	–	CC(=O)N1C[C@@H]2C[C@H]1CN2C(=O)[C@@]1(C(C)C)CC[C@@H](NC2CCOCC2)C1	0	Activity [9]: 1%
3.1	0.283	–	CC(C)[C@]1(C(=O)N2C[C@@H]3C[C@H]2CN3C(=O)OC2CCCC2)CC[C@@H](NC2CCOCC2F)C1 (stereo partly specified)	0	–
13	> 2	–	CC(CC(=O)N1C[C@@H]2C[C@H]1CN2C(=O)[C@@]1(C(C)C)CC[C@@H](NC2CCOCC2)C1)C(F)(F)F (stereo partly specified)	5	–
–	–	–	CC(C)[C@]1(C(=O)N2CCN(C(=O)OC(C)(C)C)CC2)CC[C@@H](NC2CCOCC2)C1	–	Activity [10]: 24%
130	> 2	–	CC(C)[C@]1(C(=O)N2C[C@@H]3C[C@H]2CN3C(=O)C2CC2)CC[C@@H](NC2CCOCC2)C1	2.3	–
